# Laboratory results: ChEMBL document CHEMBL4392826, “Prototyping kinase inhibitor-cytotoxin anticancer mutual prodrugs activated by tumour hypoxia: A chemical proof of concept study” (Bioorg Med Chem Lett, 2019)
# Experiments:
# [1] = Ratio of test compound IC50 to melphalan IC50 for human MDA-MB-468 cells incubated for 4 hrs under aerobic condition followed by compound washout and measured after 5 days by SRB assay; type: ADME, cell-based; conditions: read-out: Ratio IC50
# Outline: (§1)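 Deactivation ratio: aerobic IC50 of the prodrug divided by the aerobic IC50 of the parent control cytotoxin, in the same cell line (MDA-MB-468 or SW620).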
# SW-620 [2] = experiment: Cytotoxicity against human SW620 cells incubated for 4 hrs under hypoxic condition followed by compound washout and measured after 5 days by SRB assay; type: functional, cell-based
# Outline: (§2)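 Antiproliferative IC50 in MDA-MB-468 triple-negative breast or SW620 colon cancer cells, exposed under aerobic or anoxic conditions; mean ± std dev, n = 3.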
# SW-620 [3] = experiment: Selectivity ratio of IC50 for human SW620 cells under aerobic condition to IC50 for human SW620 cells under hypoxic condition
# Outline: (§3)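 Hypoxic cytotoxicity ratio: aerobic IC50 divided by anoxic IC50 in the same cell line (MDA-MB-468 or SW620).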
# MDA-MB-468 [4] = experiment: Selectivity ratio of IC50 for human MDA-MB-468 cells under aerobic condition to IC50 for human MDA-MB-468 cells under hypoxic condition; outline: as §3
# [5] = Ratio of test compound IC50 to melphalan IC50 for human SW620 cells incubated for 4 hrs under aerobic condition followed by compound washout and measured after 5 days by SRB assay; type: ADME, cell-based, SW-620; conditions: read-out: Ratio IC50; outline: as §1
# MDA-MB-468 [6] = experiment: Cytotoxicity against human MDA-MB-468 cells incubated for 4 hrs under hypoxic condition followed by compound washout and measured after 5 days by SRB assay; type: functional, cell-based; outline: as §2
# SW-620 [7] = experiment: Cytotoxicity against human SW620 cells incubated for 4 hrs under aerobic condition followed by compound washout and measured after 5 days by SRB assay; type: cell-based; outline: as §2
# MDA-MB-468 [8] = experiment: Cytotoxicity against human MDA-MB-468 cells incubated for 4 hrs under aerobic condition followed by compound washout and measured after 5 days by SRB assay; type: cell-based; outline: as §2
# [9] = Aqueous solubility of the compound; type: physicochemical; conditions: buffer
# [10] = Ratio of test compound IC50 to floxuridine IC50 for human SW620 cells incubated for 4 hrs under aerobic condition followed by compound washout and measured after 5 days by SRB assay; type: ADME, cell-based, SW-620; conditions: read-out: Ratio IC50
# Outline: (§4)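 Deactivation ratio: aerobic antiproliferative IC50 of the prodrug divided by aerobic IC50 of the parent cytotoxin control (floxuridine). IC50 values were means ± std dev, n = 3, determined in MDA-MB-468 triple-negative breast or SW620 colon cancer cells.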
# [11] = Electrochemical behavior of the compound assessed as one-elctron reduction potential at 50 uM in pH 7 deaerated phosphate buffered by pulse radiolysis
# [12] = Ratio of test compound IC50 to floxuridine IC50 for human MDA-MB-468 cells incubated for 4 hrs under aerobic condition followed by compound washout and measured after 5 days by SRB assay; type: ADME, cell-based; conditions: read-out: Ratio IC50; outline: as §4
# [13] = Electrochemical behavior of the compound assessed as one-elctron reduction potential at 0.42 uM in tert-butanol by pulse radiolysis
Structure (SMILES),selectivity ratio at 4 h [1],IC50 (SW-620 [2]),Ratio IC50 (SW-620 [3]),Ratio IC50 (MDA-MB-468 [4]),selectivity ratio at 4 h [5],IC50 (MDA-MB-468 [6]),IC50 (SW-620 [7]),IC50 (MDA-MB-468 [8]),solubility [9],selectivity ratio at 4 h [10],Activity [11],selectivity ratio at 4 h [12],Activity [13]
Cc1cc(C)c(/C=C(\C(=O)Nc2ccc(N(CCCl)CCCl)cc2)c2ccccc2[N+](=O)[O-])[nH]1,8.3,12.7 µM,<1,1.1,6.3,7.38 µM,11.5 µM,8.31 µM,Insoluble,,,,
Nc1n[n+]([O-])c2ccccc2[n+]1[O-] [TIRAPAZAMINE],,1.2 µM,76,81,,1.3 µM,91 µM,105 µM,,,,,
Cc1cc(C)c(/C=C(\C(=O)OC[C@H]2O[C@@H](n3cc(F)c(=O)[nH]c3=O)C[C@@H]2O)c2ccccc2[N+](=O)[O-])[nH]1,,14 µM,1.3,<1,,248 µM,18.7 µM,83.9 µM,,19.4,-509 mV,3.1,
N[C@@H](Cc1ccc(N(CCCl)CCCl)cc1)C(=O)O [MELPHALAN],,1.22 µM,1.5,1.2,,0.81 µM,1.81 µM,1 µM,,,,,
Cn1c(COP(=O)(NCCBr)NCCBr)cnc1[N+](=O)[O-] [EVOFOSFAMIDE],,0.052 µM,396,710,,0.0062 µM,20.6 µM,4.4 µM,,,,,
Cc1cc(C)c(/C=C(\C(=O)Nc2ccc(N(CCO)CCO)cc2)c2ccccc2[N+](=O)[O-])[nH]1,,,,,,,,,,,,,-550 mV
O=c1[nH]c(=O)n([C@H]2C[C@H](O)[C@@H](CO)O2)cc1F [FLOXURIDINE],,1.48 µM,<1,<1,,45.5 µM,0.96 µM,27.4 µM,,,,,
